For 14 compounds, MIC, Activity and CC50 results are on record in ChEMBL document CHEMBL2396649, “Synthesis and antibacterial activity of novel phosphonium salts on the basis of pyridoxine” (Bioorg Med Chem, 2013).

In brackets after ≈: the same amount, converted by molar mass. Activity calls are given as the source filed them. No cut-off for these calls is given here.

For one data set, the system named is Proteus. The data set is described as follows: Antibacterial activity against Proteus spp. assessed as growth inhibition after 18 to 24 hrs. The format is functional. A digest of the protocol:
(§1)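 Clinical isolates from a regional epidemiology institute. Broth microdilution: inoculum 5 × 10⁵ CFU/ml in Müller-Hinton broth (pH 7.3) with serial concentrations of salts, incubated at 35 °C for 18–24 h. MIC taken as lowest concentration with no detectable bacterial growth.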

Data set [1] relates to Staphylococcus epidermidis. The data set is described as follows: Antibacterial activity against Staphylococcus epidermidis assessed as growth inhibition after 18 to 24 hrs. The format is functional. In a few lines:
as §1

The test system of the next data set is Klebsiella pneumoniae. Nature of the data set: Antibacterial activity against Klebsiella pneumoniae assessed as growth inhibition after 18 to 24 hrs. In kind it is functional. A digest of the protocol:
as §1

Data set [2] has as its system Staphylococcus aureus. The data set is described as follows: Antibacterial activity against Staphylococcus aureus assessed as growth inhibition after 18 to 24 hrs. The format is functional. In a few lines: as §1
For data set [3], the system named is Staphylococcus aureus. The data set is described as follows: Antibacterial activity against Staphylococcus aureus 25923 assessed as increase in hydrodynamic diameter of plasmid DNA at 0.01 mg/ml after 1 hr by light scatterning method (reference value: 360.7 +/- 18 nm). In kind it is functional.
For data set [4], the system named is Staphylococcus aureus. Nature of the data set: Antibacterial activity against Staphylococcus aureus 25923 assessed as DNA migration out of cells at 10 ug/ml after 1 hr by SYBR green staining-based fluorescent microscopic analysis. The format is functional, organism-based. A digest of the protocol: (§2)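 S. aureus 25923 pre-grown on blood agar at 37 °C, cultured overnight in Müller-Hinton broth (pH 7.3), pelleted and resuspended in PBS. After treatment, cells centrifuged 3000 g 15 min, washed twice in PBS, embedded in agarose microgels, lysed, stained with SYBR Green I and imaged by fluorescence microscopy.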

Data set [5] deals with Staphylococcus aureus. The data set is described as follows: Antibacterial activity against Staphylococcus aureus 25923 assessed as increase in polydispersity index of plasmid DNA at 0.1 mg/ml after 1 hr by light scatterning method (reference value: 0.425 no unit). The format is functional.
Data set [6] deals with Staphylococcus aureus. The data set is described as follows: Antibacterial activity against Staphylococcus aureus 25923 assessed as DNA fragmentation at 10 ug/ml after 1 hr by SYBR green staining-based fluorescent microscopic analysis. The format is functional, organism-based. A digest of the protocol: as §2
Data set [7] concerns Staphylococcus aureus. Nature of the data set: Antibacterial activity against Staphylococcus aureus 25923 assessed as increase in polydispersity index of plasmid DNA at 0.01 mg/ml after 1 hr by light scatterning method (reference value: 0.425 no unit). The format is functional.
Data set [8] relates to Staphylococcus aureus. Nature of the data set: Antibacterial activity against Staphylococcus aureus 25923 assessed as decrease in zeta potential of plasmid DNA at 0.1 mg/ml after 1 hr by light scatterning method (reference value: -50.7 +/- 1 mV). In kind it is functional.
In data set [9] the test system is Staphylococcus aureus. Nature of the data set: Antibacterial activity against Staphylococcus aureus 25923 assessed as decrease in zeta potential of plasmid DNA at 0.01 mg/ml after 1 hr by light scatterning method (reference value: -50.7 +/- 1 mV). In kind it is functional.
For data set [10], the system named is Staphylococcus aureus. Nature of the data set: Antibacterial activity against Staphylococcus aureus 25923 assessed as increase in hydrodynamic diameter of plasmid DNA at 0.1 mg/ml after 1 hr by light scatterning method (reference value: 360.7 +/- 18 nm). The format is functional.
Data set [11] is described as follows: Cytotoxicity against human skin fibroblasts after 72 hrs by MTT assay. On the set-up: species or system Skin fibroblast. In a few lines: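 Human skin fibroblasts seeded at 3000 cells/well, attached overnight, then exposed to salt solutions (1 µg/ml–1 mg/ml) for 72 h at 37 °C, 5% CO₂. Cells washed with fresh medium and subjected to MTT assay; reduced product read at 550 nm. CC50 derived.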

For data set [12], the system named is Staphylococcus aureus. The data set is described as follows: Antibacterial activity against Staphylococcus aureus 25923 assessed as partial DNA fragmentation at 0.01 to 10 mg/ml after 1 hr by agarose gel electrophoresis method.

As usually defined, the MIC is the least concentration at which growth counts as inhibited. Take `Cc1ncc(C[P+](c2ccccc2)(c2ccccc2)c2ccccc2)c2c1OC(C)(C)OC2.[Cl-]`: the minimum inhibitory concentration (MIC) in the data set on Proteus is greater than 1000 µg/mL; in data set [1], 1000 µg/mL; in the data set on Klebsiella pneumoniae it was greater than 1000 µg/mL; in the data set with Staphylococcus aureus [2] it was 1000 µg/mL.

As to `CC1(C)OCc2c(C[P+](c3ccccc3)(c3ccccc3)c3ccccc3)cnc(C[P+](c3ccccc3)(c3ccccc3)c3ccccc3)c2O1.[Cl-].[Cl-]`, the MIC with Proteus is greater than 1000 µg/mL; in [1] it was 50 µg/mL; in the data set on Klebsiella pneumoniae, greater than 1000 µg/mL; in the data set with Staphylococcus aureus [2], 62.5 µg/mL.

For `CC1(C)OCc2c(CO)c(CO)nc(C[P+](c3ccccc3)(c3ccccc3)c3ccccc3)c2O1.[Cl-]`, the MIC (with Proteus; in data set [1]; with Klebsiella pneumoniae; in the data set with Staphylococcus aureus [2]) was greater than 1000 µg/mL throughout.

For `Cl.OCc1nc(C[P+](c2ccccc2)(c2ccccc2)c2ccccc2)c(O)c(CO)c1CO.[Cl-]`, the minimum inhibitory concentration (MIC) (in the data set on Proteus; in [1]; in the data set with Klebsiella pneumoniae; in the data set on Staphylococcus aureus [2]) was greater than 1000 µg/mL in each case.

For the compound `CN[C@H](CC(C)C)C(=O)N[C@H]1C(=O)N[C@@H](CC(N)=O)C(=O)N[C@H]2C(=O)N[C@H]3C(=O)N[C@H](C(=O)N[C@H](C(=O)O)c4cc(O)cc(O)c4-c4cc3ccc4O)[C@H](O)c3ccc(c(Cl)c3)Oc3cc2cc(c3O[C@@H]2O[C@H](CO)[C@@H](O)[C@H](O)[C@H]2O[C@H]2C[C@](C)(N)[C@H](O)[C@H](C)O2)Oc2ccc(cc2Cl)[C@H]1O` [VANCOMYCIN], the minimum inhibitory concentration (MIC) was greater than 1000 µg/mL with Proteus, 2.5 µg/mL (≈ 1.73 µM) in data set [1], greater than 1000 µg/mL with Klebsiella pneumoniae and 2.5 µg/mL (≈ 1.73 µM) in the data set with Staphylococcus aureus [2].

Regarding `Cc1ncc(C[P+](c2ccccc2)(c2ccccc2)c2ccccc2)c(CO)c1O.Cl.[Cl-]`, the minimal inhibitory concentration (MIC) in the data set on Proteus was greater than 1000 µg/mL; in data set [1] it was 1000 µg/mL; in the data set on Klebsiella pneumoniae, greater than 1000 µg/mL; in the data set on Staphylococcus aureus [2], 1000 µg/mL.

For the compound `CC1(C)OCc2c(C[P+](c3ccccc3)(c3ccccc3)c3ccccc3)c(C[P+](c3ccccc3)(c3ccccc3)c3ccccc3)nc(C[P+](c3ccccc3)(c3ccccc3)c3ccccc3)c2O1.[Cl-].[Cl-].[Cl-]`, the minimal inhibitory concentration (MIC) in the data set on Proteus was greater than 1000 µg/mL; in [1] it was 50 µg/mL; with Klebsiella pneumoniae, greater than 1000 µg/mL; in the data set on Staphylococcus aureus [2] it was 50 µg/mL.

Regarding `CC(=O)Oc1c(C)nc(C[P+](c2ccccc2)(c2ccccc2)c2ccccc2)c2c1COC(C)(C)OC2.[Cl-]`, the MIC in the data set on Proteus was greater than 1000 µg/mL; in data set [1], 100 µg/mL; in the data set on Klebsiella pneumoniae it was greater than 1000 µg/mL; in the data set on Staphylococcus aureus [2], 100 µg/mL.

As a reminder, the CC50 is the concentration at which the toxic effect on the cells reaches its halfway point. Higher therefore signals better tolerance by the cells. Regarding `Cc1nc(C[P+](c2ccccc2)(c2ccccc2)c2ccccc2)c(C[P+](c2ccccc2)(c2ccccc2)c2ccccc2)c2c1OC(C)(C)OC2.[Cl-].[Cl-]`, the Activity in the data set with Staphylococcus aureus [3] is given as 500.9 nm; in the data set on Staphylococcus aureus [5], 0.844; with Staphylococcus aureus [7], 0.717; in the data set with Staphylococcus aureus [8], -35.2 mV; in the data set with Staphylococcus aureus [9] it was -46.6 mV; with Staphylococcus aureus [10], 452.3 nm. The result with Staphylococcus aureus [4], with Staphylococcus aureus [6] and in the data set with Staphylococcus aureus [12] was Active. Besides, the minimal inhibitory concentration (MIC) with Proteus was greater than 1000 µg/mL; in [1], 5 µg/mL; in the data set on Klebsiella pneumoniae it was greater than 1000 µg/mL; in the data set with Staphylococcus aureus [2], 5 µg/mL. Moreover, it took 160 µg/mL to reach half-maximal cytotoxicity in data set [11] (CC50 at 72 h).

As to `Cl.OCc1c(C[P+](c2ccccc2)(c2ccccc2)c2ccccc2)cnc(C[P+](c2ccccc2)(c2ccccc2)c2ccccc2)c1O.[Cl-].[Cl-]`, the MIC is greater than 1000 µg/mL with Proteus, 250 µg/mL in data set [1], greater than 1000 µg/mL in the data set with Klebsiella pneumoniae and 250 µg/mL in the data set on Staphylococcus aureus [2].

For the compound `Cl.OCc1c(O)c(C[P+](c2ccccc2)(c2ccccc2)c2ccccc2)nc(C[P+](c2ccccc2)(c2ccccc2)c2ccccc2)c1C[P+](c1ccccc1)(c1ccccc1)c1ccccc1.[Cl-].[Cl-].[Cl-]`, the minimum inhibitory concentration (MIC) with Proteus is greater than 1000 µg/mL; in data set [1] it was 500 µg/mL; in the data set on Klebsiella pneumoniae, greater than 1000 µg/mL; in the data set with Staphylococcus aureus [2] it was 500 µg/mL.

As to `Cc1nc(C[P+](c2ccccc2)(c2ccccc2)c2ccccc2)c(C[P+](c2ccccc2)(c2ccccc2)c2ccccc2)c(CO)c1O`, the minimal inhibitory concentration (MIC) in the data set on Proteus is greater than 1000 µg/mL; in data set [1] it was 1000 µg/mL; with Klebsiella pneumoniae, greater than 1000 µg/mL; with Staphylococcus aureus [2], 1000 µg/mL.

As for `Cc1nc(C[P+](c2ccccc2)(c2ccccc2)c2ccccc2)c(CO)c(CO)c1O.Cl.[Cl-]`, the MIC is greater than 1000 µg/mL in the data set with Proteus, 1000 µg/mL in data set [1], greater than 1000 µg/mL with Klebsiella pneumoniae and 1000 µg/mL in the data set with Staphylococcus aureus [2].

As for `Cc1nc(CO)c(C[P+](c2ccccc2)(c2ccccc2)c2ccccc2)c(CO)c1O.Cl.[Cl-]`, the MIC was greater than 1000 µg/mL in the data set with Proteus, 1000 µg/mL in [1], greater than 1000 µg/mL in the data set with Klebsiella pneumoniae and 1000 µg/mL in the data set with Staphylococcus aureus [2].
